Experiment [1] concerns MT4. The experiment can be described thus: Compound was evaluated for the anticoagulant activity. In kind it is functional, Homo sapiens. The gist of the method:
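Zucker activated partial thromboplastin time (APTT) method; value is the concentration (µg/mL) giving 2-fold APTT. Median of 2 or 3 experiments.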

Experiment [2] concerns MT4. Briefly: Compound was evaluated for the minimum concentration for appearance of MT-4 cell toxicity. Type of experiment: functional, Homo sapiens. The gist of the method:
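MT-4 cells incubated 5 days with test compound (12 doses, 0.49–1000 µg/mL); lowest concentration at which toxicity appears, viable cells by trypan blue staining in mock-infected cultures. Median of 2 or 3 experiments.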

The test system of experiment [3] is MOLT-4. The experiment can be described thus: Suppressive effect on giant-cell formation against HIV-2GH-1 in MOLT-4 cells. In kind it is functional, Homo sapiens. The gist of the method:
(§1)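 Uninfected MOLT-4 mixed 1:1 with persistently infected MOLT-4 (HIV-1 LAV-1 or HIV-2 GH-1 carriers), 5×10^5 cells/mL total, cultured 24 h with compound. Viable cells counted by trypan blue exclusion; fusion index = 1 − cells in test well/cells in uninfected MOLT-4 control. Median of 2 or 3 experiments.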

For experiment [4], the system named is MT4. The experiment can be described thus: The minimum concentration for complete inhibition (IC100) of HIV-1 strain KK-1AIDS from human induced CPE in MT-4 cells. Type of experiment: functional. The procedure, abridged:
(§2)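 MT-4 cells infected 1 h with HIV-1 (LAV-1 or patient isolate KK-1 AIDS) at 0.001 TCID50 per cell, unbound virus washed off. Cultured 5 days with compound (12 doses, 0.49–1000 µg/mL); viable cells in infected and mock cultures by trypan blue. Minimum concentration fully preventing CPE; median of 2 or 3 experiments.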

For experiment [5], the system named is MT4. The experiment can be described thus: The minimum concentration for complete inhibition (IC100) of HIV-1 strain LAV-1 from human induced CPE in MT-4 cells. Type of experiment: functional. The gist of the method: as §2
Experiment [6] deals with MOLT-4. The experiment can be described thus: Suppressive effect on giant-cell formation against HIV-1LAV-1 in MOLT-4 cells. In kind it is functional, Homo sapiens. The gist of the method: as §1

Some results are limits rather than exact numbers.

With `COc1ccc(NCC2O[C@@H]3O[C@@H]4C(CNc5ccc(OC)cc5)O[C@@H](O[C@@H]5C(CNc6ccc(OC)cc6)O[C@H](O[C@@H]6C(CNc7ccc(OC)cc7)O[C@H](O[C@@H]7C(CNc8ccc(OC)cc8)O[C@H](O[C@@H]8C(CNc9ccc(OC)cc9)O[C@H](O[C@@H]9C(CNc%10ccc(OC)cc%10)O[C@H](O[C@H]2C(O)C3OS(=O)(=O)[O-])C(OS(=O)(=O)[O-])C9OS(=O)(=O)[O-])C(OS(=O)(=O)[O-])C8OS(=O)(=O)[O-])C(OS(=O)(=O)[O-])C7O)C(OS(=O)(=O)[O-])C6OS(=O)(=O)[O-])C(OS(=O)(=O)[O-])C5OS(=O)(=O)[O-])C(OS(=O)(=O)[O-])C4OS(=O)(=O)[O-])cc1.[Na+].[Na+].[Na+].[Na+].[Na+].[Na+].[Na+].[Na+].[Na+].[Na+].[Na+].[Na+]` (stereo partly specified), the APTT in experiment [1] amounted to 4.3 µg/mL. The compound further returned a Cytotoxicity in experiment [2] of more than 1000 µg/mL. The Supressive effect in experiment [3] was determined as 40.2 µg/mL; in experiment [6], 5.5 µg/mL. Moreover, the IC100 in experiment [4] is 31.2 µg/mL; in experiment [5], 0.98 µg/mL.
As to `O=[PH](O)OCC1O[C@H]2O[C@@H]3C(CO[PH](=O)O)O[C@H](O[C@@H]4C(CO[PH](=O)O)O[C@H](O[C@@H]5C(CO[PH](=O)O)O[C@H](O[C@@H]6C(CO[PH](=O)O)O[C@H](O[C@@H]7C(CO[PH](=O)O)O[C@H](O[C@@H]8C(CO[PH](=O)O)O[C@H](O[C@H]1C(O)C2O)C(O)C8Cl)C(O)C7Cl)C(O)C6O[PH](=O)O)C(O)C5Cl)C(O)C4Cl)C(O)C3Cl` (stereo partly specified) [CYCLODEXTRIN PHOSPHATE], in experiment [1], the APTT amounted to 47.2 µg/mL. In experiment [2], this compound displayed a Cytotoxicity of more than 1000 µg/mL. Besides, the IC100 in experiment [4] was determined as 40 µg/mL; in experiment [5], 31.2 µg/mL.
In experiment [1], `O=S(=O)([O-])OCC1O[C@@H]2O[C@@H]3C(COS(=O)(=O)[O-])O[C@H](O[C@@H]4C(COS(=O)(=O)[O-])O[C@@H](O[C@@H]5C(COS(=O)(=O)[O-])O[C@H](O[C@@H]6C(COS(=O)(=O)[O-])O[C@H](O[C@@H]7C(COS(=O)(=O)[O-])O[C@H](O[C@@H]8C(COS(=O)(=O)[O-])O[C@H](O[C@H]1C(O)C2OS(=O)(=O)[O-])C(OS(=O)(=O)[O-])C8O)C(OS(=O)(=O)[O-])C7O)C(OS(=O)(=O)[O-])C6O)C(OS(=O)(=O)[O-])C5O)C(OS(=O)(=O)[O-])C4O)C(OS(=O)(=O)[O-])C3O.[K+].[K+].[K+].[K+].[K+].[K+].[K+].[K+].[K+].[K+].[K+].[K+].[K+].[K+]` (stereo partly specified) [CYCLODEXTRIN SULFATE (CDS)] displayed an APTT of 2.83 µg/mL. This compound registered a Cytotoxicity in experiment [2] of more than 1000 µg/mL. The Supressive effect in experiment [3] was determined as 519 µg/mL; in experiment [6], 60 µg/mL. In addition, the IC100 is 125 µg/mL in experiment [4] and 31.2 µg/mL in experiment [5].

Source of the values: ChEMBL document CHEMBL1125597, “Potent inhibitory effect of a series of modified cyclodextrin sulfates (mCDS) on the replication of HIV-1 in vitro” (J Med Chem, 1991).
